This is an account of results in ChEMBL document CHEMBL4699636, “Novel 2,7-Diazaspiro[4,4]nonane Derivatives to Inhibit Mouse and Human Osteoclast Activities and Prevent Bone Loss in Ovariectomized Mice without Affecting Bone Formation” (J Med Chem, 2020).

Each structure is given as a SMILES string. Activity calls are given as the source filed them. No cut-off for these calls is given here.

In one data set the test system is Osteoclast. The data set is described as follows: Inhibition of resorption activity of mouse peripheral blood cell-derived osteoclasts at 5-10 uM incubated for 48 hrs by Kossa-staining based assay. Type of data set: functional, tissue-based. To be noted: dose microM 5-10, time 48.0 hrs, in the assay text read “bone marrow-derived” for “peripheral blood cell-derived”. In a few lines: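 Osteoclasts from C57BL/6J mouse bone marrow, M-CSF then M-CSF 30 ng/mL plus RANKL 100 ng/mL. Day-3 cells reseeded on calcium phosphate-coated wells, compound added next day in 0.5% DMSO for 48 h, 8 wells per condition. 4 wells TRAP-stained for osteoclast counts, 4 von Kossa-stained for resorbed area. Activity expressed as resorption normalized to osteoclast number.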

Data set [1] can be described thus: Toxicity in C57BL6/J mouse model of OVX-induced bone loss assessed as effect on body weight at 20 mg/kg, IP QD for 4 weeks. The note with it: in vivo, 672 h. Type of data set: organism-based. The essentials:
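Body weight tracked in 12-week-old OVX C57BL6/J mice during 4 weeks of ip 20 mg/kg q.d. or b.i.d. dosing in 0.485% carboxymethylcellulose/3% Tween 80, 10 mL/kg.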

Data set [2] in a line: Toxicity in C57BL6/J mouse model of OVX-induced bone loss assessed as effect on osteoclast numbers per bone perimeter at 20 mg/kg, IP BID for 4 weeks. Type of data set: organism-based. To be noted: in vivo, 672 h. In a few lines:
(§1)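 OVX mice, 12 weeks old, ip 20 mg/kg q.d. or b.i.d. for 4 weeks in CMC/Tween 80 vehicle. Distal right femur taken day 28. Static trabecular parameters measured on one 4-µm Masson-Goldner trichrome section, ROI 0.75 mm². n=10 per group, 9 in OVX+vehicle.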

Data set [3] can be described thus: Toxicity in C57BL6/J mouse model of OVX-induced bone loss assessed as effect on osteoclast numbers per bone perimeter at 20 mg/kg, IP QD for 4 weeks. Type of data set: organism-based. The note with it: in vivo, 672 h. The essentials:
as §1

Data set [4] deals with Mus musculus. The data set is described as follows: Antiosteoporotic activity in C57BL6/J mouse model of OVX-induced bone loss assessed as trabecular pattern factor level in tibial metaphysis at 20 mg/kg, ip QD for 4 weeks by microCT analysis (17.17 +/- 3.41 […]). Type of data set: functional.
Data set [5] relates to Mus musculus. Description: Antiosteoporotic activity in C57BL6/J mouse model of OVX-induced bone loss assessed as serum CTX-1 level […] at 20 mg/kg, ip QD for 4 weeks (165.38 +/- 54.93 %). The format is functional.
Data set [6] deals with Mus musculus. The data set is described as follows: Antiosteoporotic activity in C57BL6/J mouse model of OVX-induced bone loss assessed as trabecular number level in femoral metaphysis at 20 mg/kg, ip BID for 4 weeks by histomorphometry (2.99 +/- 0.80 /mm). Type of data set: functional. In a few lines:
as §1

Data set [7] has as its system Mus musculus. The data set is described as follows: Antiosteoporotic activity in C57BL6/J mouse model of OVX-induced bone loss assessed as trabecular bone volume per tissue volume level in tibial metaphysis at 20 mg/kg, ip BID for 4 weeks by microCT analysis (17.49 +/- 2.91 %). The format is functional.
For data set [8], the system named is Mus musculus. Description: Antiosteoporotic activity in C57BL6/J mouse model of OVX-induced bone loss assessed as trabecular pattern factor level in tibial metaphysis at 20 mg/kg, ip BID for 4 weeks by microCT analysis (17.17 +/- 3.41 […]). The format is functional.
For data set [9], the system named is Mus musculus. The data set is described as follows: Antiosteoporotic activity in C57BL6/J mouse model of OVX-induced bone loss assessed as structure model index level in tibial metaphysis at 20 mg/kg, ip BID for 4 weeks by microCT analysis (1.92 +/- 0.19). The format is functional. The note with it: dose […].
The test system of data set [10] is Mus musculus. Description: Antiosteoporotic activity in C57BL6/J mouse model of OVX-induced bone loss assessed as cortical thickness level in tibial diaphysis at 20 mg/kg, ip BID for 4 weeks by microCT analysis (179.27 +/- 7.57 um). Type of data set: functional.
A short description of data set [11]: Toxicity in C57BL6/J mouse model of OVX-induced bone loss assessed as effect on bone formation by measuring number of osteoblasts per bone surface level in femoral metaphysis at 20 mg/kg, ip QD for 4 weeks by histomorphometry (4.55 +/ 2.53 /mm). The format is organism-based. To be noted: in vivo, 672 h. In a few lines:
as §1

A short description of data set [12]: Toxicity in C57BL6/J mouse model of OVX-induced bone loss assessed as effect on bone formation by measuring osteoblast surface per trabecular bone surface level in femoral metaphysis at 20 mg/kg, ip QD for 4 weeks by histomorphometry (5.03 +/ 2.92 %). Type of data set: organism-based. To be noted: in vivo, 672 h. The essentials: as §1
Data set [13] in a line: Toxicity in C57BL6/J mouse model of OVX-induced bone loss assessed as effect on bone formation by measuring bone formation rate per trabecular bone surface level in femoral metaphysis at 20 mg/kg, ip QD for 4 weeks by histomorphometry ([…]). To be noted: in vivo, 672 h. Type of data set: organism-based.
Data set [14] in a line: Toxicity in C57BL6/J mouse model of OVX-induced bone loss assessed as effect on bone formation by measuring osteocalcin level at 20 mg/kg, ip QD for 4 weeks (1.62 +/ 0.21 m3/um2/y). Type of data set: organism-based. The note with it: in vivo, 672 h.
A short description of data set [15]: Toxicity in C57BL6/J mouse model of OVX-induced bone loss assessed as effect on bone formation by measuring number of osteoblasts per bone surface level in femoral metaphysis at 20 mg/kg, ip BID for 4 weeks by histomorphometry (4.55 +/ 2.53 /mm). The format is organism-based. To be noted: in vivo, 672 h. The essentials: as §1
Data set [16] can be described thus: Toxicity in C57BL6/J mouse model of OVX-induced bone loss assessed as effect on bone formation by measuring bone formation rate per trabecular bone surface level in femoral metaphysis at 20 mg/kg, ip BID for 4 weeks by histomorphometry ([…]). Type of data set: organism-based. The note with it: in vivo, 672 h.
A short description of data set [17]: Toxicity in C57BL6/J mouse model of OVX-induced bone loss assessed as effect on bone formation by measuring osteocalcin level at 20 mg/kg, ip BID for 4 weeks […]. Type of data set: organism-based. To be noted: in vivo, 672 h.
Data set [18] concerns Osteoclast (Homo sapiens). The data set is described as follows: Inhibition of resorption activity of human peripheral blood cell-derived osteoclasts at 1-20 uM incubated for 48 hrs by Kossa-staining based assay. The note with it: dose microM 1-20, time 48.0 hrs.

Turning to `O=S1(=O)N(c2ccccc2)C[C@H](O)[C@]12CCN(Cc1ccc(Cl)cc1)C2` (racemic), the inhibition entry (in the data set with Osteoclast; in data set [18]) was “Active” each time. In addition, the Activity result in data set [1] was “Non-Toxic”; in data set [2], “Non-Toxic”; in [3], “Non-Toxic”; in the data set with Mus musculus [4], 13.7 1/mm; in the data set with Mus musculus [5], 153.3%; with Mus musculus [6] it was 3.51 /millimeter. Besides, the Activity in the data set with Mus musculus [7] was 25.3%; in the data set with Mus musculus [8] it was 6.51 1/mm; in the data set with Mus musculus [10], 193.5 um; in data set [11] it was 2.96 /millimeter; in data set [12], 3.57%; in data set [13], 184.98 um3/um2/yr. For the same molecule, the Activity is reported as 96.8% in [14], 3.63 /millimeter in [15], 157.59 um3/um2/yr in data set [16] and 109.97% in data set [17]. Moreover, in the data set on Mus musculus [9], the Activity_index is 1.48.
